Screens (PubChem)
S1P1 ag pot: S1P1 (human) agonism or agonism potentiation | 56,000 compounds, 0.57% hits | P21453 | activation, % at 9.5 µM | S1P1 CRE-bla cells, forskolin, beta-lactamase FRET, potentiator mode; S1P1 agonist co-added at EC20, 2 nM; 100% = saturating reference agonist, 0% = basal;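 active = activation above a cutoff set at the mean activation of all tested compounds plus 3 SD, cut at about 54% in these data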;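 also: forskolin at 4 µM as EC80 and the EC20 agonist is SEW2871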
Target sequence (P21453 whole entry, looked up): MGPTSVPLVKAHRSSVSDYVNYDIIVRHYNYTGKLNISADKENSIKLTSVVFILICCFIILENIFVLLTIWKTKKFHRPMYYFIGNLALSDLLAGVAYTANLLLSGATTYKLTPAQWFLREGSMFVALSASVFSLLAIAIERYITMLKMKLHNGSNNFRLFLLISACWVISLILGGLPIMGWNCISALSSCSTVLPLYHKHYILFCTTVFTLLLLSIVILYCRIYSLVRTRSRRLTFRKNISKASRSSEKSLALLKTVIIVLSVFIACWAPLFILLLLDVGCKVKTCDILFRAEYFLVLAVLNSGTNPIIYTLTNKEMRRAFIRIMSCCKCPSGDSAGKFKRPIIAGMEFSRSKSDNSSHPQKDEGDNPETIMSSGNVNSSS
HEK293 NFkB inh: lowers PMA/ionomycin-induced NF-kB signal in HEK293 cells | HEK-293 NF-kB luciferase reporter, luminescence | inhibition, % at 3 µM | 62,000 compounds, 0.21% hits;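 active = inhibition above the mean of all tested compounds plus 3 SD, cut at about 40% in these data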
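Signal: luciferase luminescence; Material: HEK-293 cells with stable firefly luciferase reporter driven by four HIV NF-kB elements; Probe or stimulus: PMA with ionomycin; Replication: tested once; Times: 1 h compound pretreatment, then 16 h stimulation at 37 °C, 5% CO2; Benchmarks: DMSO and 10 µM reference inhibitor; Evaluation: per-plate % inhibition versus controls.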
SKBR3 24h inh: SK-BR-3 proliferation inhibitors; SK-BR-3 viability, CellTiter-Glo ATP luminescence, 24 h; hits give low values; viability, % at 10 µM; 41,000 compounds, 0.47% hits;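 active = viability at or below the median of all test compounds minus 3 SD, in both replicates if run twice, cut at about 45% in these data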
Jurkat viability: reduces viability or proliferation of Jurkat cells; inhibition, % at 4 µM; Jurkat E6.1 viability, ATP luminescence, 48 h; AID 463; 56,000 compounds, 1.2% hits;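 active = inhibition above the mean inhibition of all tested compounds plus 3 SD, cut at about 28% in these data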
A number is an active result. Only some compounds are listed: those with a hit (about 1.9% of all), similar ones and a draw of the others.

Results for CN(C)CCCN1C(=O)C(=O)/C(=C(/O)c2ccc(S(=O)(=O)N(C)C)cc2)C1c1ccncc1 (stereo not drawn) ?
S1P1 ag pot: inactive; HEK293 NFkB inh: inactive; Jurkat viability: inactive

How did COc1cc2c(=O)n(Cc3ccco3)c(=O)n(CC(=O)c3cccc(Br)c3)c2cc1OC do in these assays?
S1P1 ag pot: inactive; HEK293 NFkB inh: inactive; SKBR3 24h inh: 42; Jurkat viability: inactive

How did Cc1cccc(C)c1NC(=O)CSc1nnc(-c2ccncc2)n1Cc1ccco1 do in these assays?
S1P1 ag pot: inactive; HEK293 NFkB inh: inactive; SKBR3 24h inh: inactive; Jurkat viability: inactive

What do the screens show for `CCn1c(SCC(=O)Nc2nc3ccc(C)cc3s2)nc2c(c1=O)SC(C)C2` (stereo not drawn)?
S1P1 ag pot: 55; HEK293 NFkB inh: inactive; SKBR3 24h inh: inactive; Jurkat viability: inactive

What do the screens show for `c1ccc(-c2noc(-c3ccncc3)n2)nc1`?
S1P1 ag pot: inactive; HEK293 NFkB inh: inactive; Jurkat viability: inactive

What do the screens show for `c1ccc(-c2noc(-c3cccnc3)n2)nc1`?
HEK293 NFkB inh: inactive; SKBR3 24h inh: inactive; Jurkat viability: inactive

How did CCN(CC)S(=O)(=O)c1cccc(C(=O)Nc2nc3cc4c(cc3s2)OCCO4)c1 do in these assays?
S1P1 ag pot: inactive; HEK293 NFkB inh: inactive; Jurkat viability: 36

What do the screens show for `CS(=O)c1nc(-c2ccc(Br)cc2)cc(-c2ccccc2)c1C#N` (stereo not drawn)?
S1P1 ag pot: inactive; HEK293 NFkB inh: inactive; SKBR3 24h inh: inconclusive; Jurkat viability: 100.1

What do the screens show for `N#C/C=C1/NC(=O)c2ccccc2S1`?
S1P1 ag pot: inactive; HEK293 NFkB inh: inactive; Jurkat viability: inactive

How did CCOC(=O)c1nn(-c2ccc(OC)cc2)c(=O)c2c(NC(=O)c3ccco3)scc12 do in these assays?
S1P1 ag pot: inactive; HEK293 NFkB inh: inactive; SKBR3 24h inh: inactive; Jurkat viability: inactive

What do the screens show for `COCC(=O)N(Cc1cc2cc(OC)ccc2[nH]c1=O)c1ccc(C)cc1`?
S1P1 ag pot: inactive; HEK293 NFkB inh: inactive; Jurkat viability: inactive

Results for CC1=CC(C)(C)Nc2ccc(C)cc21 ?
S1P1 ag pot: inactive; HEK293 NFkB inh: inactive; Jurkat viability: inactive

How did O=C(Cn1c(=O)sc2ccccc21)Nc1ccccc1C(=O)O do in these assays?
HEK293 NFkB inh: inactive; SKBR3 24h inh: inactive

How did O=C(c1ccc2nc(-c3ccco3)c(-c3ccco3)nc2c1)N1CCN(c2ccccc2)CC1 do in these assays?
S1P1 ag pot: inactive; HEK293 NFkB inh: inactive; SKBR3 24h inh: inactive; Jurkat viability: inactive

How did NS(=O)(=O)c1ccc(NC(=O)CSC2=NC(=O)C(c3ccccc3)C(=O)N2)cc1 (stereo not drawn) do in these assays?
S1P1 ag pot: inactive; HEK293 NFkB inh: inactive; Jurkat viability: inactive

How did Cc1nn(Cc2ccc(Cl)c(Cl)c2)c(C)c1NC(=O)c1cc(CC(C)C)on1 do in these assays?
S1P1 ag pot: 76.4; HEK293 NFkB inh: inactive; Jurkat viability: inactive

What do the screens show for `O=C(Nc1ccccc1C(=O)OCC(=O)N1CCc2ccccc2C1)c1ccco1`?
S1P1 ag pot: inactive; HEK293 NFkB inh: inactive; SKBR3 24h inh: inactive; Jurkat viability: inactive

How did CCC1C(=O)N=C(SCC(=O)Nc2ccc(C(=O)OC)cc2)NC1=O (stereo not drawn) do in these assays?
S1P1 ag pot: inactive; HEK293 NFkB inh: inactive; SKBR3 24h inh: 44; Jurkat viability: inactive

How did c1ccc(-c2noc(-c3ccc4c(c3)OCO4)n2)nc1 do in these assays?
S1P1 ag pot: inactive; HEK293 NFkB inh: 41.2; SKBR3 24h inh: inactive; Jurkat viability: 41.0

Results for Clc1ccc(-n2ncc3c(NCCCn4ccnc4)ncnc32)cc1 ?
S1P1 ag pot: inactive; SKBR3 24h inh: inactive

What do the screens show for `O=C(O)c1ccc(N2CCCCC2)cc1`?
S1P1 ag pot: inactive; HEK293 NFkB inh: inactive; Jurkat viability: inactive

How did COC(=O)c1ccc(Oc2cc(C)nc(-n3nc(C)cc3C)n2)cc1 do in these assays?
S1P1 ag pot: inactive; HEK293 NFkB inh: inactive; SKBR3 24h inh: inactive; Jurkat viability: 99.9

How did Cc1ccc2nc(C(F)(F)F)c(C#N)c(N)c2c1 do in these assays?
S1P1 ag pot: 64.0; SKBR3 24h inh: inactive

Results for COc1ccc(S(=O)(=O)N2CCC(C(N)=O)(N3CCCCC3)CC2)cc1 ?
S1P1 ag pot: inactive; HEK293 NFkB inh: inactive; Jurkat viability: inactive

How did COC(=O)c1[nH]c2c(c1C)C(=O)CC(c1cccs1)C2 (stereo not drawn) do in these assays?
S1P1 ag pot: inactive; HEK293 NFkB inh: inactive; SKBR3 24h inh: inactive; Jurkat viability: 97.2

Results for O=C(Nc1nc(-c2ccc3c(c2)OCCO3)cs1)c1ccc(S(=O)(=O)N2CCCCC2)cc1 ?
S1P1 ag pot: inactive; HEK293 NFkB inh: inactive; Jurkat viability: 72.4

How did CC(C)NCC(O)Cn1c2c(c3ccccc31)CCc1c-2cnn1-c1ccccc1 (stereo not drawn) do in these assays?
S1P1 ag pot: inactive; HEK293 NFkB inh: inactive; SKBR3 24h inh: 2.2; Jurkat viability: inactive

How did Oc1cccc2ccc(Nc3ccccn3)nc12 do in these assays?
S1P1 ag pot: inactive; HEK293 NFkB inh: inactive; Jurkat viability: 72

Results for Cc1cc(Cl)ccc1NC(=O)CSc1nnc(-c2ccncc2)n1Cc1ccco1 ?
HEK293 NFkB inh: inactive; SKBR3 24h inh: 39

What do the screens show for `CC1=CC(C)(C)Nc2ccc(OC(=O)c3ccco3)cc21`?
S1P1 ag pot: inactive; HEK293 NFkB inh: 45; SKBR3 24h inh: 14; Jurkat viability: 58

What do the screens show for `CC1=CC(C)(C)Nc2ccc(OC(=O)c3cccnc3)cc21`?
S1P1 ag pot: 64; HEK293 NFkB inh: 44; Jurkat viability: inactive

What do the screens show for `CCCCNc1ncnc2c1cnn2-c1ccccc1`?
HEK293 NFkB inh: inactive; SKBR3 24h inh: inactive; Jurkat viability: 90

What do the screens show for `O=S1(=O)C=C(Sc2nc3cc(Cl)ccc3o2)c2ccccc21`?
S1P1 ag pot: 80.1; HEK293 NFkB inh: inactive; Jurkat viability: 99.4

How did CN(C)S(=O)(=O)c1cccc(-c2nnc(SCc3ccc4c(c3)OCCO4)o2)c1 do in these assays?
S1P1 ag pot: inactive; HEK293 NFkB inh: inactive; Jurkat viability: inactive

How did CCOc1cc(N2CCOCC2)c(OCC)cc1NC(=O)c1cc(-c2ccco2)nc2ccccc12 do in these assays?
HEK293 NFkB inh: inactive; SKBR3 24h inh: 44

How did CCC(C)n1c(=O)c(C(=O)Nc2ccccc2S(N)(=O)=O)c(O)c2ccccc21 (stereo not drawn) do in these assays?
S1P1 ag pot: inactive; HEK293 NFkB inh: inactive; SKBR3 24h inh: inactive; Jurkat viability: inactive

How did CCCCNc1ncnc2c1cnn2-c1ccc(Cl)cc1 do in these assays?
S1P1 ag pot: inactive; HEK293 NFkB inh: inactive; Jurkat viability: 86

What do the screens show for `Cc1ccnc(SCCn2c(Br)nc3c2c(=O)n(C)c(=O)n3C)n1`?
S1P1 ag pot: inactive; HEK293 NFkB inh: inactive; SKBR3 24h inh: inactive; Jurkat viability: inactive

Results for c1ccc(-c2noc(-c3ccc4ccccc4c3)n2)nc1 ?
S1P1 ag pot: inactive; HEK293 NFkB inh: 75.1; SKBR3 24h inh: inactive; Jurkat viability: inactive

How did COc1ccc(-n2ncc3c(N4CCCCC4)ncnc32)cc1 do in these assays?
S1P1 ag pot: inactive; HEK293 NFkB inh: 58; Jurkat viability: inactive
